Screening data from PubChem.
PostGolgi yeast – growth inhibition of a yeast mutant, post-Golgi transport screen; AID 739; inhibition, % at 10 µM; 0.9% of 98,000 active; post-Golgi transport phenotypic cell assay;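 also: yeast cells grown in 1536-well plates; yeast grown about 18 h at 30C before absorbance read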
PostGolgi ctrl – yeast control strain growth, post-Golgi counter-screen | inhibition, % at 10 µM | AID 738 | 5% of 98,000 active | efflux-deficient yeast background strain, growth absorbance A615, 16 h
Yeast lifespan up – yeast lifespan extension | AID 775 | 0.68% of 130,000 active | inhibition of the nicotinamide effect, % at 10 µM | S. cerevisiae growth with nicotinamide, OD615; deaD strain in restrictive glucose medium;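 active = inhibition above a set limit, placed 3 SD over the median of all compounds, cut at about 26% in these data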
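System: Modified budding yeast, DeaD strain | Buffer or medium: Restrictive glucose medium | Also added: 1.5 mM nicotinamide | Doses: 10 µM single point, 0.25% DMSO | Schedule: 48 h compound exposure at 30 °C, humidified | Detection: Absorbance at 615 nm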
Yeast growth inh – reduces growth of yeast BB579 in restrictive medium; S. cerevisiae BB579 growth, OD615, 48 h; inhibition, % at 10 µM; 0.51% of 140,000 active;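 active = inhibition above a set limit, 3 SD over the mean compound inhibition, cut at about 44% in these data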
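Test system: Saccharomyces cerevisiae DeaD strain BB579, replicative lifespan model yeast | Buffer or medium: Restrictive CSMM-D medium | Doses: One dose, 10 µM compound with 0.25% DMSO | Incubation: 48 h exposure, 30 °C | Detection: Culture absorbance at 615 nm | Control set: Amphotericin B at 10 µg/mL as positive control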
Of the large screens only hits and unclear results are named; the others gave an inactive call. This excerpt belongs to a sample that is enriched for hits. Rule as the data show it, unless noted: active = inhibition above about 30%; inactive = the rest.

O=C(c1ccco1)c1cn[nH]c1-c1ccc(Cl)cc1O	none
FC(F)(F)c1cc(C(F)(F)F)c2ccc(Oc3ccccc3)nc2n1	none
CCN(CC)C(=O)CSc1nc(-c2ccc(C)cc2)nc2c1COC(C)(C)C2	PostGolgi ctrl 36
COc1cc(OC)c(S(=O)(=O)Nc2ccc(C)cn2)cc1NC(C)=O	none (no result: PostGolgi yeast, PostGolgi ctrl)
CCOC(=O)CSc1nc2ccccc2c(=O)n1CC1CCC(C(=O)NCc2ccco2)CC1 (configuration not stated)	PostGolgi ctrl 36
O=C(COc1ccc(S(=O)(=O)NC2CCCCC2)cc1)NCCC1=CCCCC1	none (no result: PostGolgi yeast, PostGolgi ctrl, Yeast lifespan up)
Cc1ccc(N(CC(O)Cn2c3ccccc3c3ccccc32)S(C)(=O)=O)c(C)c1 (configuration not stated)	PostGolgi ctrl 51
Cc1ccc(C)c(S(=O)(=O)Nc2ccc3scnc3c2)c1	PostGolgi ctrl 50
Cc1cc(NC(=O)CN2C(=O)NC3(CCC(C)CC3)C2=O)no1 (configuration not stated)	none (no result: PostGolgi yeast, PostGolgi ctrl)
N#Cc1c(NC(NC(=O)c2ccco2)C(=O)c2ccccc2)sc2c1CCCC2 (configuration not stated)	PostGolgi yeast 40.6, PostGolgi ctrl 81.2
Cc1ccc(S(=O)(=O)N2CCC(C(=O)N3Cc4ccccc4C3)CC2)cc1	PostGolgi ctrl 37
C=CCOC(=O)C1=C(C)Nc2ncnn2C1c1cc(Br)ccc1F (configuration not stated)	none
Cc1cccc(C)c1NC(=O)C(NC=O)c1ccccc1Cl (configuration not stated)	PostGolgi ctrl 31
CCCN1C(=O)/C(=C/c2ccc(C)o2)SC1=Nc1ccc(OC)cc1	none
COc1ccc(CC(=O)Nc2c3c(nn2-c2cccc(Cl)c2)CS(=O)(=O)C3)cc1	PostGolgi ctrl 34
CCOc1ccc(OCC)c(NC(=O)CN2CCC(NC(=O)c3cccc(F)c3)CC2)c1	none
Fc1ccc(Sc2nc(-c3ccccc3)nnc2C(F)(F)F)cc1	PostGolgi ctrl 72
CC(=O)C(N=Nc1ccccc1)(Sc1nnc(-c2ccccc2)n1-c1ccccc1)C(C)=O	PostGolgi ctrl 46.6
CC1CCCN(c2nc3ccccc3nc2C(C#N)C(=O)OC2CCCCC2)C1 (configuration not stated)	Yeast lifespan up 64
COc1ccc(-c2cn3cccnc3n2)cc1F	none (no result: PostGolgi yeast, PostGolgi ctrl)
CCN(CCCNC(=O)CN(C)S(=O)(=O)c1ccc2c(c1)CCC(=O)N2)c1cccc(C)c1	none
Cc1ccc(OCC(=O)N2CCN(C(=O)CCC3CCCC3)CC2)cc1	none
Cc1ccc(NC(=O)CCn2nc([N+](=O)[O-])cc2C)nc1	Yeast lifespan up 27 (no result: PostGolgi yeast, PostGolgi ctrl)
O=C1NCCCC1C(=O)N/N=C/c1cccc(O)c1 (configuration not stated)	Yeast growth inh 100 (no result: PostGolgi yeast, PostGolgi ctrl)
CCCn1c(SCC(=O)NCCc2ccccc2)nnc1-c1ccco1	none (no result: PostGolgi yeast, PostGolgi ctrl, Yeast lifespan up)
N#C/C(=C\Nc1ccccc1O)c1nc2ccccc2o1	none (no result: PostGolgi yeast, PostGolgi ctrl)
O=C(NCc1ccccc1)C(c1ccc(F)cc1)N(Cc1cccs1)C(=O)c1cnccn1 (configuration not stated)	none (no result: PostGolgi yeast, PostGolgi ctrl)
CCOC(=O)c1sc(NC(=O)CSc2nnc(-c3ccc(OC)cc3)n2CCOC)nc1C	none
COc1ccc2c(c1)c(=O)oc1cc(OCC(=O)N3CCc4ccccc4C3)ccc12	none
CCc1ccc(N=c2c([N+](=O)[O-])nn(-c3ccccc3)n2O)cc1	PostGolgi ctrl 33.6
O=C(O)c1ccc(NC(CSCc2cccc(F)c2)C(=O)O)c([N+](=O)[O-])c1 (configuration not stated)	none
COc1ccc2c(=O)c3c(=O)n(Cc4ccco4)c(-c4ccccc4)nc3oc2c1	PostGolgi ctrl 58
COc1ccc(NS(=O)(=O)c2c(C)cc(C)cc2C)cc1	none
O=C(NCc1cccs1)c1cccnc1Cl	none (no result: PostGolgi yeast, PostGolgi ctrl)
CN(C)CCNS(=O)(=O)c1ccc(N2CCN(c3ccc(F)cc3)CC2)c([N+](=O)[O-])c1	none (no result: PostGolgi yeast, PostGolgi ctrl)
O=[N+]([O-])c1cc2oc3c(c2c(C=NCc2ccncc2)c1O)CCCC3	Yeast lifespan up 67 (no result: PostGolgi yeast, PostGolgi ctrl)
Cc1cccc(C2Nc3ccccc3C(=O)N2c2ccccc2)n1 (configuration not stated)	PostGolgi yeast 30.5
COc1ccc(-c2nc(C(F)(F)F)c(OC)o2)cc1OC	none (no result: PostGolgi yeast, PostGolgi ctrl)
CN=C(Nc1cccc(OC)c1)SC1CC(=O)N(c2ccc(C(=O)O)cc2)C1=O (configuration not stated)	none (no result: PostGolgi yeast, PostGolgi ctrl)
COC(=O)/C=C1\SC(=NC(=O)c2cccc(Cl)c2)NC1=O	none
Cc1ccc(C(=O)NNc2cc(=O)n(C)c(=O)n2C)cc1C	none (no result: PostGolgi yeast, PostGolgi ctrl)
Cc1ccc2nc(/C(C#N)=C\c3ccc([N+](=O)[O-])o3)[nH]c2c1	PostGolgi yeast 103, PostGolgi ctrl 99, Yeast growth inh 99
CSc1nsc(SCc2ccc(F)cc2)n1	none
O=C(NCc1ccccc1)C(c1ccccc1)N(Cc1cccs1)C(=O)c1cnccn1 (configuration not stated)	PostGolgi ctrl 40
Oc1ccc(Br)cc1-c1cc(-c2ccccc2F)[nH]n1	none
COc1ccc(-c2n[nH]c(C)c2-c2cnn(-c3ccccc3)c2)c(O)c1C	PostGolgi ctrl 49.7
CCc1cccc(C)c1NC(=S)NCCc1c(C)[nH]c2ccc(C)cc12	Yeast growth inh 45 (no result: PostGolgi yeast, PostGolgi ctrl)
COc1cccc(N(C(=O)CNC(=O)c2ccco2)C(C(=O)NC2CCCCC2)c2ccncc2)c1 (configuration not stated)	PostGolgi ctrl 38
O=c1[nH]c(SCc2nc3ccccc3c(=O)n2-c2ccccc2C(F)(F)F)nc2ccccc12	none (no result: PostGolgi yeast, PostGolgi ctrl)
O=C(CSc1nc2cc(Cl)ccc2o1)c1cccs1	none
CN(C)CCCOC(=O)COc1ccc(C(C)(C)C)cc1	none (no result: PostGolgi yeast, PostGolgi ctrl)
O=C(COc1ccc(Cl)cc1Cl)OCn1nnc2ccccc2c1=O	none
NS(=O)(=O)c1ccc(NC(=O)COC(=O)CCNC(=O)NC23CC4CC(CC(C4)C2)C3)cc1	none
Cc1ccc(-c2csc3nnc(SCC(=O)Nc4cccc(C)n4)n23)cc1	PostGolgi yeast 35
Cc1cc(-c2ccccc2)n(-c2ccc(C(=O)N3CCN(c4ncccn4)CC3)cc2)n1	PostGolgi ctrl 61
CC(=O)n1cc(-c2ccncc2)c2ccccc21	none
CCc1nc(N2CCN(Cc3ccc4c(c3)OCO4)CC2)c2oc3ccccc3c2n1	none
COC(=O)CSc1ncnc2c1sc1nc(-c3ccco3)c3c(c12)CC(C)(C)OC3	none
C=CCn1c(CCNC(=O)c2ccccc2F)nnc1SCC(=O)Nc1nc2ccccc2s1	none
COc1cc(OC)cc(-c2nc3ccccc3c(=O)n2OC(=O)c2ccccc2C)c1	Yeast lifespan up 61 (no result: PostGolgi yeast, PostGolgi ctrl)
OC(COc1ccccc1)Cn1c2ccccc2c2ccccc21 (configuration not stated)	none (no result: PostGolgi yeast, PostGolgi ctrl)
CCN(CC)c1ncn(Cc2c(Cl)cccc2Cl)c2ncnc1-2	PostGolgi ctrl 34
CC/C(C)=C1\SC(N2CCN(c3cccc(C(F)(F)F)c3)CC2)=NC1=O	PostGolgi ctrl 32
COCCN(CCOC)S(=O)(=O)c1ccc(C(=O)Nc2sc3c(c2C(N)=O)CCCCC3)cc1	Yeast lifespan up 40.0 (no result: PostGolgi yeast, PostGolgi ctrl)
CCOc1ccccc1-n1c(SCC(=O)N2CCOCC2)nnc1-c1ccccn1	none
CCCOc1cccc(C(=O)Nc2cc(NC(=O)c3ccco3)ccc2OC)c1	PostGolgi ctrl 41
Cc1occc1-c1nnc(SCC(=O)Nc2nccs2)n1Cc1ccco1	PostGolgi ctrl 36
Cc1onc(-c2ccccc2)c1C(=O)NC(=S)Nc1sc2c(c1C#N)CCCC2	none (no result: PostGolgi yeast, PostGolgi ctrl)
CC(=O)OCc1c(C(F)(F)F)nn(C)c1Sc1ccccc1	none
N/C(Cc1ccc(Cl)cc1Cl)=N\OC(=O)c1cccs1	PostGolgi ctrl 58, Yeast growth inh 100
